SMILES strings stand for the structures.

The first series is described as follows: Stability in heparin treated rat plasma at 2 uM at 37 degC by electrospray ionization mass spectrometry. Format: ADME, cell-free. The method, boiled down:
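Compounds at […] incubated at 37 °C in heparinized rat plasma. Plasma proteins precipitated with acetonitrile, then compound quantified by ESI-MS against an internal standard. t1/2 derived from a first-order rate constant fitted to concentration versus time.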
Consider `CCc1cc(OC)cc2nc(-c3cccnc3N3CCN(C4CCCC4)CC3)oc(=O)c12`, for which the half-life at 2 µM is 1.5 h.
`CCc1cc(OC)cc2nc(-c3cccnc3N3CCN(CC(C)C)CC3)oc(=O)c12` had a half-life at 2 µM of 0.8 h.
As for `CCc1cc(OC)cc2nc(-c3cccnc3N3CCN(C)CC3)oc(=O)c12`, the half-life at 2 µM was 1.4 h.
Take `CCc1cc(OC)cc2nc(-c3cccnc3N3CCN(CCN(C)C)CC3)oc(=O)c12`: the half-life at 2 µM amounted to 0.13 h.
On the same count and under the same terms, in the case of `CCc1cc(OC)cc2nc(-c3cccnc3N3CCN(CCO)CC3)oc(=O)c12` it was 0.283 h; in that of `CCc1cc(OC)cc2nc(-c3cccnc3N3CCC(C(=O)O)CC3)oc(=O)c12`, 1.35 h.
`CCc1cc(OC)cc2nc(-c3cccnc3N3CCN(CCN4CCOCC4)CC3)oc(=O)c12` showed a half-life at 2 µM of 0.317 h. Compared with the last molecule, the half-life at 2 µM is about 4.3-fold lower.
Regarding `CCc1cc(OC)cc2nc(-c3cccnc3N3CCN(CCC#N)CC3)oc(=O)c12`, the half-life at 2 µM is 0.183 h.
Consider `CCc1cc(OC)cc2nc(-c3cccnc3N3CCN(CC(=O)O)CC3)oc(=O)c12`, for which the half-life at 2 µM was 4.5 h.
The molecule `CCc1cc(OC)cc2nc(-c3cccnc3N3CCC[C@@H](C(=O)O)C3)oc(=O)c12` displayed a half-life at 2 µM of 2.5 h. Compared with the last molecule, the half-life at 2 µM is about 1.8-fold lower.
Still for that read-out and setting: in the case of `CCc1cc(OC)cc2nc(-c3cccnc3N3CCC[C@H](C(=O)O)C3)oc(=O)c12` it was 2.33 h.
Consider `CCc1cc(OC)cc2nc(-c3cccnc3N3CCN(CC4CC4)CC3)oc(=O)c12`, for which the half-life at 2 µM came out at 1.15 h.
Molecule `CCc1cc(OC)cc2nc(-c3cccnc3N3CCN(CCOC)CC3)oc(=O)c12` returned a half-life at 2 µM of 0.867 h.
On to `CCCCN1CCN(c2ncccc2-c2nc3cc(OC)cc(CC)c3c(=O)o2)CC1`, for which the half-life at 2 µM turned out to be 0.85 h.

The nature of the next series: Chemical stability in 200 mM sodium borate buffer at pH 9.2. Format: physicochemical. The method, boiled down:
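Alkaline hydrolysis followed by loss of the intact benzoxazinone ring absorbance maximum (340 nm 10 nm) in 200 mM sodium borate, pH 9.2, with 1% DMSO.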
`CCc1cc(OC)cc2nc(-c3cccnc3N3CCN(C)CC3)oc(=O)c12` yielded a half-life of 4 h.
With `CCc1cccc2nc(-c3cccnc3N3CCN(C)CC3)oc(=O)c12`, the half-life is 1.08 h.
Regarding `CCc1cc(OC)cc2nc(-c3cccnc3N3CCC(C(=O)O)CC3)oc(=O)c12`, the half-life was found to be 16.7 h. Compared with the last molecule, the half-life is about 15-fold higher.
Turning to `CCc1cc(N(C)C)cc2nc(-c3cccnc3N3CCN(C)CC3)oc(=O)c12`, the half-life came to 122 h.
On to `CCc1cc(N(C)C)cc2nc(-c3cccnc3N3CCN(C4CCN(C)CC4)CC3)oc(=O)c12`, for which the half-life amounted to 115 h.
For the molecule `CCc1cc(OC)cc2nc(-c3cccnc3N3CCN(C4CCN(C)CC4)CC3)oc(=O)c12`, the half-life turned out to be 23.3 h.
The same measure, in the same setting: in the case of `CCc1cccc2nc(-c3cccnc3N3CCN(C4CCN(C)CC4)CC3)oc(=O)c12` it was 0.933 h; in that of `CCc1cccc2nc(-c3cccnc3N3CCC(C(=O)O)CC3)oc(=O)c12`, 1.48 h.

Broadly, the half-life is the time in which the quantity being followed falls by half. High values mean slow loss, low ones fast loss.

(Values after ChEMBL document CHEMBL1153067, “Synthesis and optimization of 2-pyridin-3-yl-benzo[d][1,3]oxazin-4-one based inhibitors of human neutrophil elastase” (Bioorg Med Chem Lett, 2009).)
